The record followed here is PubChem BioAssay AID651628 (The Scripps Research Institute Molecular Screening Center, 2012).

Unmarked numbers belong to inactive results. Active and inactive are the calls of the source.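 Rule for the calls: active = at least one off-target enzyme showing weaker fluorescent probe labeling in any proteome panel; inactive = no off-target enzyme affected in any panel.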

The test system of this test is Soluble Proteome. Briefly: proteome-wide probe labelling blockade by competitive ABPP – cell lysate, gel-based fluorescence, soluble and membrane fractions, selectivity assay for PAD4 inhibitor project, late-stage follow-up (AID 651628). Particulars: MCF7 proteome, CA-Rh gel-based ABPP, anti-target count, at 10 µM, stronger effect = higher value. The gist of the method:
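Buffer or medium: DPBS; System: MCF7 soluble or membrane proteome; Quantity: proteome protein concentration of 1 mg/ml; Also added: CA-Rh probe, 10 µM; Times: compound pre-incubation 1 h, then probe labelling 1 h, both 25 °C; Control set: DMSO-only reference; Signal: SDS-PAGE separation with in-gel fluorescence scanning of labelled bands.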
On to `NC1=CC(=O)c2ccc(-c3cccc(C(=O)O)n3)nc2C1=O`, for which the number of anti-targets is 0.

`COC(=O)c1cccc(-c2ccc3c(n2)C(=O)C(N)=CC3=O)n1`: the number of anti-targets is 0.

For `COC1=C(Br)C(=O)c2nc(-c3ccccn3)ccc2C1=O`, the number of anti-targets is 0.

For the compound `NC1=CC(=O)c2cccnc2C1=O`, the number of anti-targets is 0.

As for `COC1=C(N)C(=O)c2nc(-c3nc(C(=O)O)c(C)c(-c4ccc(OC)c(OC)c4O)c3N)ccc2C1=O`, the number of anti-targets was 0.

For the compound `O=C1C=C(Br)C(=O)c2ncccc21`, the number of anti-targets was > 5 (active).

Take `COC1=C(N)C(=O)c2ncccc2C1=O`: the number of anti-targets was 0.

Regarding `COC1=C(Br)C(=O)c2ncccc2C1=O`, the number of anti-targets is > 5 (active).

Take `O=C1C(O)=C(O)C(=O)c2ncccc21`: the number of anti-targets is 0.

For the compound `COC1=C(I)C(=O)c2nc(C#N)ccc2C1=O`, the number of anti-targets is > 5 (active).

Regarding `NC1=CC(=O)c2ccc(-c3ccccn3)nc2C1=O`, the number of anti-targets was 0.

Take `COC1=CC(=O)c2nc(C#N)ccc2C1=O`: the number of anti-targets was > 5 (active).

On to `COC(=O)c1cccc(-c2ccc3c(n2)C(=O)C(Br)=CC3=O)n1`, for which the number of anti-targets was 0.

Take `COC(=O)c1nc(C(=O)OC)c(NC(C)=O)c(-c2ccccc2Br)c1C`: the number of anti-targets is 0.
